Results from ChEMBL document CHEMBL3272290, “Contragestational agents. 1. Steroidal O-aryloximes” (J Med Chem, 1977).
Active and inactive are the calls of the source. The rule behind the calls is not given here.

Legend:
[1] = system: Rattus norvegicus; test: Antifertility activity in Wistar rat assessed as inhibition of preimplantive gestation by measuring resorptions at 20 mg/kg, po administered in days 9 to 12 of pregnancy measured on day 21; format: functional; parameters: scale not given: the % may be the effect or the level left
Outline: (§1)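 Groups of five pregnant female Wistar-derived rats dosed orally on days 9–12 of pregnancy, in sesame oil at 0.5 mL per 200 g body weight. Read-out was the percentage of resorptions.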

[2] = system: Rattus norvegicus; test: Androgenic activity in po dosed castrate immature Wistar rat assessed as dose required to produce significant increase in ventral prostate weight administered qd for 7 days; format: functional; settings: Prostate gland, 168 h, read-out: MED
Outline: (§2)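 Castrated immature rats dosed orally once a day for 7 days, in sesame oil at 0.2 mL per dose. Read-out was ventral prostate weight. Potency is expressed relative to 17-methyltestosterone. MED is the smallest tested dose giving a significant rise in ventral prostate weight.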

[3] = system: Rattus norvegicus; test: Antifertility activity in Wistar rat assessed as inhibition of preimplantive gestation by measuring resorptions at 2.5 mg/kg, po administered in days 9 to 12 of pregnancy measured on day 21; format: functional; parameters: scale not given: the % may be the effect or the level left; outline: as §1
[4] = system: Rattus norvegicus; test: Androgenic activity in castrate immature Wistar rat at 2.5 mg/kg, po qd for 7 days relative to 17-methyl-testosterone; format: functional; outline: as §2
[5] = system: Rattus norvegicus; test: Antifertility activity in Wistar rat assessed as inhibition of preimplantive gestation by measuring resorptions at 5 mg/kg, po administered in days 9 to 12 of pregnancy measured on day 21; format: functional; parameters: scale not given: the % may be the effect or the level left; outline: as §1
[6] = system: Rattus norvegicus; test: Estrogenic activity in rat at 10 to 100 mg/kg; format: functional, organism-based
[7] = system: Rattus norvegicus; test: Androgenic activity in rat at 10 to 100 mg/kg; format: functional, organism-based
[8] = system: Rattus norvegicus; test: Antiestrogenic activity in rat at 10 to 100 mg/kg; format: functional, organism-based
[9] = system: Rattus norvegicus; test: Toxicity in rat assessed as adverse effect at 10 to 100 mg/kg; format: organism-based; parameters: dose 10-100 mg/kg; settings: in vivo
[10] = system: Oryctolagus cuniculus; test: Antiestrogenic activity in rabbit at 10 to 100 mg/kg; format: functional, organism-based
[11] = system: Rattus norvegicus; test: Progestational activity in rat at 10 to 100 mg/kg; format: functional, organism-based
[12] = system: Oryctolagus cuniculus; test: Toxicity in rabbit assessed as adverse effect at 10 to 100 mg/kg; format: organism-based; parameters: dose 10-100 mg/kg; settings: in vivo
[13] = system: Oryctolagus cuniculus; test: Estrogenic activity in rabbit at 10 to 100 mg/kg; format: functional, organism-based
[14] = system: Oryctolagus cuniculus; test: Antiandrogenic activity in rabbit at 10 to 100 mg/kg; format: functional, organism-based
[15] = system: Rattus norvegicus; test: Antiandrogenic activity in rat at 10 to 100 mg/kg; format: functional, organism-based
[16] = system: Oryctolagus cuniculus; test: Androgenic activity in rabbit at 10 to 100 mg/kg; format: functional, organism-based
[17] = system: Oryctolagus cuniculus; test: Antiprogestational activity in rabbit at 10 to 100 mg/kg; format: functional, organism-based
[18] = system: Rattus norvegicus; test: Antifertility activity in Wistar rat assessed as inhibition of preimplantive gestation by measuring resorptions at 5 mg/kg, po administered in days 1 to 6 of pregnancy measured on day 21; format: functional, organism-based; parameters: dose 5 mg/kg
[19] = system: Oryctolagus cuniculus; test: Progestational activity in rabbit at 10 to 100 mg/kg; format: functional, organism-based
[20] = system: Rattus norvegicus; test: Antifertility activity in Wistar rat assessed as inhibition of preimplantive gestation by measuring resorptions at 2.5 mg/kg, po administered in day 11 of pregnancy measured on day 21; format: functional, organism-based; parameters: dose 2.5 mg/kg
[21] = system: Rattus norvegicus; test: Antiprogestational activity in rat at 10 to 100 mg/kg; format: functional, organism-based
[22] = system: Rattus norvegicus; test: Antifertility activity in Wistar rat assessed as inhibition of preimplantive gestation by measuring resorptions at 36 mg/kg, po administered in days 9 to 12 of pregnancy measured on day 21; format: functional; parameters: scale not given: the % may be the effect or the level left
Outline: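 Given orally in sesame oil (0.5 mL per 200 g body weight) to groups of five female Wistar-derived rats on days 9–12 of pregnancy. Outcome scored as percent resorptions.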

[23] = system: Rattus norvegicus; test: Antifertility activity in Wistar rat assessed as inhibition of preimplantive gestation by measuring resorptions at 40 mg/kg, po administered in days 9 to 12 of pregnancy measured on day 21; format: functional; parameters: scale not given: the % may be the effect or the level left; outline: as §1
[24] = system: Rattus norvegicus; test: Androgenic activity in castrate immature Wistar rat at 10 mg/kg, po qd for 7 days relative to 17-methyl-testosterone; format: functional; outline: as §2
[25] = system: Rattus norvegicus; test: Antifertility activity in Wistar rat assessed as inhibition of preimplantive gestation by measuring resorptions at 10 mg/kg, po administered in days 9 to 12 of pregnancy measured on day 21; format: functional; parameters: scale not given: the % may be the effect or the level left; outline: as §1
[26] = system: Rattus norvegicus; test: Antifertility activity in Wistar rat assessed as inhibition of preimplantive gestation by measuring resorptions at 50 mg/kg, po administered in days 9 to 12 of pregnancy measured on day 21; format: functional; parameters: scale not given: the % may be the effect or the level left; outline: as §1

SMILES: C[C@]12CC[C@H]3[C@@H](CCC4=C/C(=N/Oc5ccccn5)CC[C@@H]43)[C@@H]1CC[C@@H]2O
- Activity [1]: 100%

SMILES: C[C@]12CC[C@H]3[C@@H](CCC4=C/C(=N/Oc5ccc([N+](=O)[O-])cc5[N+](=O)[O-])C=C[C@@]43C)[C@@H]1CC[C@@H]2O
- Activity [1]: 92.6%

SMILES: CC(=O)O[C@H]1CC[C@H]2[C@@H]3CC[C@H]4C/C(=N/Oc5ccc([N+](=O)[O-])cc5)CC[C@]4(C)[C@H]3CC[C@]12C
- minimal effective dose [2]: 30 mg/kg
- Activity [3]: 96.6%
- Activity [4]: 2.5%

SMILES: C[C@]12CC/C(=N\Oc3ccc([N+](=O)[O-])cc3)C[C@@H]1CC[C@@H]1[C@@H]2CC[C@]2(C)C(=O)CC[C@@H]12
- Activity [5]: 100%

SMILES: C[C@]12CC[C@H]3[C@@H](CCC4=C/C(=N/Oc5ccc([N+](=O)[O-])cc5)C=C[C@@]43C)[C@@H]1CC[C@@H]2O
- Activity [1]: 6%

SMILES: C[C@]12CC[C@H]3[C@@H](CCC4=C/C(=N/Oc5ccc([N+](=O)[O-])cc5[N+](=O)[O-])CC[C@@H]43)[C@@H]1CC[C@@H]2O
- Activity [1]: 100%

SMILES: CC(=O)O[C@H]1CC[C@H]2[C@@H]3CC[C@H]4C/C(=N/Oc5ccc([N+](=O)[O-])cc5)[C@H](Cl)C[C@]4(C)[C@H]3CC[C@]12C [NISTERIME ACETATE]
- Activity [6]: inactive
- minimal effective dose [2]: > 90 mg/kg
- Activity [7]: inactive
- Activity [8]: inactive
- Activity [3]: 100%
- Activity [9]: Non-toxic
- Activity [10]: inactive
- Activity [11]: inactive
- Activity [12]: Non-toxic
- Activity [13]: inactive
- Activity [14]: inactive
- Activity [15]: inactive
- Activity [16]: inactive
- Activity [17]: inactive
- inhibition [18]: Active
- Activity [19]: inactive
- inhibition [20]: Active
- Activity [21]: inactive

SMILES: C[C@]12CC/C(=N\Oc3ccc([N+](=O)[O-])cc3)C[C@@H]1CC[C@@H]1[C@@H]2CC[C@]2(C)/C(=N/O)CC[C@@H]12
- Activity [22]: 0%

SMILES: C[C@]12C[C@@H](Br)/C(=N\Oc3ccc([N+](=O)[O-])cc3)C[C@@H]1CC[C@@H]1[C@@H]2CC[C@]2(C)C(=O)CC[C@@H]12
- Activity [3]: 100%

SMILES: CCCCCCC(=O)O[C@H]1CC[C@H]2[C@@H]3CC[C@H]4C/C(=N/Oc5ccc([N+](=O)[O-])cc5)CC[C@]4(C)[C@H]3CC[C@]12C
- Activity [5]: 100%

SMILES: C[C@]12CC/C(=N\Oc3ccc([N+](=O)[O-])cc3[N+](=O)[O-])C=C1CC[C@@H]1[C@@H]2CC[C@@]2(C)[C@H]1CC[C@]2(C)O
- Activity [1]: 2.2%

SMILES: C[C@]12C[C@@H](Br)/C(=N\Oc3ccc([N+](=O)[O-])cc3)C[C@@H]1CC[C@@H]1[C@@H]2CC[C@]2(C)[C@@H](O)CC[C@@H]12
- Activity [3]: 100%

SMILES: C[C@]12CC/C(=N\Oc3ccc([N+](=O)[O-])cc3[N+](=O)[O-])C[C@@H]1CC[C@@H]1[C@@H]2CC[C@]2(C)[C@@H](O)CC[C@@H]12
- Activity [23]: 8.2%

SMILES: CC(=O)O[C@H]1CC[C@H]2[C@@H]3CC[C@H]4C/C(=N/Oc5ccc([N+](=O)[O-])cc5)C[C@H](C)[C@]4(C)[C@H]3CC[C@]12C
- Activity [23]: 5.8%

SMILES: C[C@]12CC/C(=N\Oc3ccc([N+](=O)[O-])cc3)C[C@@H]1CC[C@@H]1[C@@H]2CC[C@]2(C)[C@@H](N)CC[C@@H]12
- Activity [23]: 2%

SMILES: C[C@]12CC/C(=N\Oc3ccc(C(F)(F)F)cc3)C[C@@H]1CC[C@@H]1[C@@H]2CC[C@]2(C)[C@@H](O)CC[C@@H]12
- Activity [23]: 4.8%

SMILES: C[C@]12CC[C@H]3[C@@H](CCC4=C/C(=N/Oc5ccc([N+](=O)[O-])cc5[N+](=O)[O-])CC[C@@]43C)[C@@H]1CC[C@@H]2O
- Activity [24]: 80%
- minimal effective dose [2]: 1.5 mg/kg
- Activity [25]: 80.8%

SMILES: C[C@]12CC/C(=N\OCc3ccc(Br)c(O)c3)C[C@@H]1CC[C@@H]1[C@@H]2CC[C@]2(C)[C@@H](O)CC[C@@H]12
- Activity [23]: 8.8%

SMILES: C[C@]12CC/C(=N\Oc3ccc([N+](=O)[O-])cc3)C[C@@H]1CC[C@@H]1[C@@H]2CC[C@@]2(C)[C@H]1CCC21SCCS1
- Activity [23]: 4%

SMILES: CC(=O)O[C@H]1CC[C@H]2[C@@H]3CC[C@H]4C/C(=N/Sc5ccc([N+](=O)[O-])cc5)CC[C@]4(C)[C@H]3CC[C@]12C
- Activity [23]: 7.5%

SMILES: CC(=O)O[C@H]1CC[C@H]2[C@@H]3CC[C@H]4C/C(=N/Nc5ccc([N+](=O)[O-])cc5)CC[C@]4(C)[C@H]3CC[C@]12C
- Activity [23]: 7.7%

SMILES: CC(=O)O[C@H]1CC[C@H]2[C@@H]3CC[C@H]4C/C(=N/Oc5ccc([N+](=O)[O-])cc5)[C@H](Br)C[C@]4(C)[C@H]3CC[C@]12C
- Activity [3]: 100%

SMILES: C[C@]12CC[C@H]3[C@@H](CC[C@H]4C/C(=N/Oc5ccc([N+](=O)[O-])cc5)CC[C@@H]43)[C@@H]1CC[C@@H]2O
- Activity [23]: 9.8%

SMILES: C[C@]12CC/C(=N\Oc3ccc([N+](=O)[O-])cc3[N+](=O)[O-])C[C@H]1CC[C@@H]1[C@@H]2CC[C@]2(C)[C@@H](O)CC[C@@H]12
- Activity [23]: 5.4%

SMILES: C[C@]12CC/C(=N\Oc3ccccc3)C[C@H]1CC[C@@H]1[C@@H]2CC[C@]2(C)[C@@H](O)CC[C@@H]12
- Activity [23]: 11.9%

SMILES: CC12CC[C@H]3[C@@H](CC[C@H]4C/C(=N/Oc5ccc([N+](=O)[O-])cc5)[C@H](Cl)C[C@@]43C)[C@@H]1CCC2=O (single isomer, unassigned)
- Activity [3]: 100%

SMILES: C[C@]12CC/C(=N\Oc3ccc([N+](=O)[O-])cc3C(F)(F)F)C[C@@H]1CC[C@@H]1[C@@H]2CC[C@]2(C)[C@@H](O)CC[C@@H]12
- Activity [26]: 0%

SMILES: CC(=O)O[C@H]1CC[C@H]2[C@@H]3CC[C@H]4CC(=O)CC[C@]4(C)[C@H]3CC[C@]12C
- Activity [23]: 5%

SMILES: C[C@]12C[C@@H](Cl)/C(=N\Oc3ccc([N+](=O)[O-])cc3)C[C@@H]1CC[C@@H]1[C@@H]2CC[C@]2(C)[C@@H](O)CC[C@@H]12
- Activity [5]: 100%

SMILES: C[C@]12CC[C@H]3[C@@H](CCC4=C/C(=N/Oc5ccc([N+](=O)[O-])cc5)CC[C@@H]43)[C@@H]1CC[C@@H]2O
- Activity [1]: 63.9%

SMILES: CC(=O)[C@H]1CC[C@H]2[C@@H]3CC[C@H]4C/C(=N/Oc5ccc([N+](=O)[O-])cc5)CC[C@]4(C)[C@H]3CC[C@]12C
- Activity [23]: 4%

SMILES: C[C@]12CC/C(=N\Oc3ccc([N+](=O)[O-])cc3)C[C@@H]1CC[C@@H]1[C@@H]2CC[C@]2(C)[C@@H](O)CC[C@@H]12
- Activity [3]: 100%

SMILES: C#C[C@]1(O)CC[C@H]2[C@@H]3CCC4=C/C(=N/Oc5ccc([N+](=O)[O-])cc5)CC[C@@H]4[C@H]3CC[C@@]21C
- Activity [23]: 25%
